Source: PubChem BioAssay (several laboratories)
Beta2AR agonist – activates human beta-2 adrenergic receptor causing internalization; P07550; 0.43% of 340,000 active; AID 504454; Am2.2-beta2AR cells, FAP receptor internalization, flow cytometry; response, % (test concentration not listed);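 active = response above a set limit, near 3 SD of response in nonfluorescent compounds, cut at about 42% in these data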
MBD2 inh – MBD2-methylated oligo binding inhibition. AID 686964. Q9UBB5. TR-FRET, MBD2 binding to methylated oligonucleotide. inhibition, % at 4.4 µM. 0.31% of 370,000 active; in the data active = inhibition above about 13%
Target sequence (Q9UBB5 whole entry, looked up): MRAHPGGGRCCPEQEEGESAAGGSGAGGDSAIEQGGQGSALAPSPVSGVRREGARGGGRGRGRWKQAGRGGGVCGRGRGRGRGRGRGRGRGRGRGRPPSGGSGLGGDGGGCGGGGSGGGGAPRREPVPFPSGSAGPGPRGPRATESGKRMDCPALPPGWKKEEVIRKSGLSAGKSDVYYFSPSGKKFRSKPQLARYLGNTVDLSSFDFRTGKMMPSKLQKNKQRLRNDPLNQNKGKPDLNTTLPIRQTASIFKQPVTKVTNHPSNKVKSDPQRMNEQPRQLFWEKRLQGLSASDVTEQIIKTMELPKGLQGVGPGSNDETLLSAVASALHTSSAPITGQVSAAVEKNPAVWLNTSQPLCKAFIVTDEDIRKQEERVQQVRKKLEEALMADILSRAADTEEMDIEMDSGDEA
UHRF1 MBD2 ctr – human UHRF1 methylated DNA binding inhibitors | UHRF1 binding to methylated oligo, TR-FRET | 0.75% of 370,000 active | inhibition, % at 4.4 µM | AID 687016 | Q96T88; in the data active = inhibition above about 21%;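 also: UHRF1 SRA domain binding a hemimethylated CpG hairpin DNA probe; 0% = median of test compound wells and 100% = reference inhibitor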
Rin1-Abl PPI inh – inhibitors of human Rin1-Abl protein interaction; 0.4% of 360,000 active; AID 588664; TR-FRET Rin1/Abl binding, biochemical; inhibition, % at 7.35 µM; P00519+Q13671; in the data active = inhibition above about 5%, passing the limit was not always enough
Arr AP2 block – blocks beta-arrestin peptide binding to AP2 adaptin. FITC-arrestin peptide / GST-AP2 beads, flow cytometry; AP2 beta2 appendage carries R879A mutation. inhibition, % at 10 µM. 0.31% of 340,000 active. AID 504490;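 active = inhibition above a set limit, near 3 SD of compounds lacking own fluorescence, cut at about 54% in these data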;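 also: plate controls were DMSO wells for no effect and 5 µM unlabelled arrestin peptide for full effect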
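test system = AP2 appendage R879A on GSH beads | buffer or medium = PBS plus Tween 20 (0.05%) and BSA (0.1%) | incubation = 12 min plus 1 h, RT | detection = bead flow cytometry, FITC channel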
ABHD5-PLIN5 inh – inhibitors of human ABHD5-perilipin-5 interaction; Q00G26+Q8WTS1; Split G. princeps luciferase complementation, luminescence, 4 h; inhibition, % at 4 µM; 0.78% of 360,000 active; AID 602281;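 active = inhibition above the mean inhibition across every tested compound plus 3 SD, cut at about 22% in these data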;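 also: 0% = DMSO only wells and the 100% control is not disclosed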
Starred values were filed as active, the others as inactive; / = not tested or not shown. In the library only some 2.5% were active in any assay of this set; here they are far more common.

SMILES	Beta2AR agonist	MBD2 inh	UHRF1 MBD2 ctr	Rin1-Abl PPI inh	Arr AP2 block	ABHD5-PLIN5 inh
COCCNC(=O)C[C@H]1CC[C@H]2[C@@H](COc3ccc(NS(=O)(=O)c4ccc(Cl)cc4)cc3C(=O)N2C)O1	/	10	4	/	/	/
COc1ccc(/C=C2/C(=O)N(c3ccccc3)N=C2C)cc1	0	/	/	8.1*	2	-23
CC(C)(CN1CCN(Cc2ccccc2)CC1)NS(=O)(=O)c1ccccc1	2	4	22*	0	10	-9
CCOC(=O)c1cc(-c2ccccc2)sc1NC(=O)CN1C(=O)NC(CC)(c2ccc(F)cc2)C1=O (centres undefined)	4	3	24*	3	-2	3
O=C(Cc1cccs1)NC1CCCCN(Cc2cccc(Cl)c2)C1=O (centres undefined)	/	0	-1	/	/	/
C[C@@H]1COc2cc(N3CCCC3)ccc2S(=O)(=O)N1	/	6	21*	/	/	/
CC(C)Cc1ccc(C(C)/C=C2/CCC(CN3CCCCC3)C2=O)cc1 (centres undefined)	25	-6	2	1	8	23*
CCCCS(=O)(=O)/C=C\C=C/S(=O)(=O)CCCC	40	/	/	2	22	84*
Cn1c(SCC(=O)NC2CCCCCC2)nnc1-c1ccco1	-8	-1	1	0	-1	2
CCC1CCCCN1CCCNC(=O)c1cn(C)c2ccc(S(=O)(=O)N(C)C3CCCCC3)cc2c1=O (centres undefined)	12	6	23*	0	28	5
CC1=C(C(=O)N(C)C)CC(CC(=O)NCCCN(C)C)C(=O)N1CCC1=CCCCC1 (centres undefined)	/	8	21*	-2	/	6
Cc1ccc(Cc2c(-c3ccccc3)nc3c4ccccc4ccn23)cc1	/	5	12	/	/	-7
COc1cc(/C=C(\C#N)c2ccccn2)ccc1OCC(=O)Nc1cccc(C(F)(F)F)c1	76*	11	5	2	9	6
Cc1cccc2cc(CN(CCN3CCOCC3)C(=O)Nc3ccccc3F)c(=O)[nH]c12	5	3	2	2	-8	5
CCC(C)N(C(=O)COC(=O)CNC(=O)c1sc2ccccc2c1Cl)C1CCS(=O)(=O)C1 (centres undefined)	3	4	21*	-3	12	11
COc1cc(NC(=O)c2ccc3c(c2)OCO3)ccc1NC(=O)C(C)C	2	2	66*	0	26	-5
COc1ccccc1N1C(=O)c2ccc(C(=O)Nc3cccc(C(C)=O)c3)cc2C1=O	1	4	1	1	-9	-9
CCOC(=O)c1cc2c(=O)n3ccccc3nc2n(Cc2ccco2)c1=NC(=O)c1ccc(OC)cc1	8	-5	-4	1	14	13
CN(Cc1ccccc1F)C(=O)C1CCC(CNS(=O)(=O)c2cccc3cccnc23)CC1 (centres undefined)	/	11	0	/	/	/
O=C1NC(=O)C2(CCCc3ccc([N+](=O)[O-])cc32)N1 (centres undefined)	/	-2	-1	-1	/	5
CCC[C@H]1[C@@H](NCC2CCCCC2)CC[C@@]23CCCN2C(=O)CCC[C@@H]13	/	-2	-1	/	/	/
Cc1cc(NC(=O)c2ccc(NS(=O)(=O)c3ccc(F)cc3)cc2)no1	/	3	0	/	/	/
O=C(C1CCN(c2ncnc3c2sc2cccc(F)c23)CC1)N1CCN(C(=O)C2CCCO2)CC1 (centres undefined)	/	0	-2	/	/	/
CN(C)CCNC(=O)/C(=N\O)c1ccccn1	1	9	27*	-1	32	2
O=C(NC1CC2CCCC(C1)N2C(=O)NCc1ccccc1)C1CC1 (centres undefined)	2	7	19	2	20	3
O=C(O)CCc1ccc(-c2cccs2)o1	2	/	/	4	11	70*
COC(=O)c1sc(S(=O)(=O)N2CCCCC2)c(C(=O)OC)c1C	17	0	-2	-3	3	-4
CCCCCC(=O)NC1CCCCN(Cc2ccc(Cl)cc2)C1=O (centres undefined)	/	2	2	/	/	/
Cc1ccc(NC(=O)Cn2nnc(-c3ccncc3)n2)cc1C	/	3	-4	/	/	/
